Screens: PubChem, several laboratories
A selection: hits, their analogues and other compounds. The true share with any hit is near 7.2%.
M1 agonist: M1 muscarinic receptor agonists, primary screen, CHO-M1 cells, Fluo-4 calcium, agonist mode; Muscarinic acetylcholine receptor M1; Fluo-4 calcium fluorescence; hits give high values; B-score at 10 µM; 64,000 tested, 3% active;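 active = fluorescence rise, raw or as B-score row- and column-corrected plate score, outside the 99.7% band of its plate's samples, either direction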
DAT uptake mod: changed hDAT dopamine uptake under cocaine IC80, either direction, primary screen, cocaine antagonist project, cell-based, LLC-PK1 hDAT, [14C]-dopamine uptake, MLSMR; LLC-PK1 hDAT cells, [14C]-dopamine uptake with cocaine IC80; actives deviate in either direction; B-score at 10 µM; 110,000 tested, 1.3% active; AID 449768, 2010;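 active = Z score or B-score, a plate-position-corrected score, falls beyond the plate's 99.7% confidence bounds, in either direction; inactive = both scores lie inside the 99.7% bounds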;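 note: scored against the spread of the other compound wells on the same plate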
BAP1 inh: inhibitors of BAP1 deubiquitinase, primary screen, biochemical, Ub-AMC fluorescence, kinetic; 72,000 tested, 0.48% active; recombinant BAP1, Ub-AMC hydrolysis fluorescence kinetic; hits give low values; calls only at 20 µM; AID 436, 2006;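 active = activity remaining at or below 50% of control, provided the compound also passes the data quality filters; inactive = the rest, including low values that fail the filters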;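 note: 100% = DMSO wells rate and 0% = substrate alone blank rate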
HEK293 NFkB inh: inhibitors of PMA/ionomycin-induced NF-kB reporter, primary screen, antigen receptor NF-kB inhibitor project, cell-based, HEK-293 luciferase reporter, luminescence; HEK-293 NF-kB luciferase reporter; inhibition, % at 3 µM; 62,000 tested, 0.21% active;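 active = inhibition above the mean of all tested compounds plus 3 SD, cut at about 40% in these data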;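 note: 0% = stimulated DMSO wells and 100% = 10 µM reference inhibitor 5653914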
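System: NF-kB luciferase reporter HEK-293 cells | Replication: Single test | Control set: DMSO vs reference inhibitor | Evaluation: % inhibition | Schedule: 1 h pretreatment, 16 h stimulation, 37 °C | Probe or stimulus: PMA with ionomycin | Compound dosing: One dose, 3 µM | Detection: Luciferase luminescence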
D1 allo mod: D1 CRE-luciferase signal change, two-sided – cell-based, HEK293 D1, dopamine EC30, D1 allosteric modulator project, primary screen | D(1A) dopamine receptor (Homo sapiens), P21728 | AID 641, 2007 | dopamine EC30 potentiation; actives deviate in either direction | B-score at 10 µM | 58,000 tested, 5.9% active;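 active = luminescence count or its row- and column-corrected plate score outside the 99.7% band of the plate's sample wells, on either side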
Target sequence (P21728 whole entry, looked up): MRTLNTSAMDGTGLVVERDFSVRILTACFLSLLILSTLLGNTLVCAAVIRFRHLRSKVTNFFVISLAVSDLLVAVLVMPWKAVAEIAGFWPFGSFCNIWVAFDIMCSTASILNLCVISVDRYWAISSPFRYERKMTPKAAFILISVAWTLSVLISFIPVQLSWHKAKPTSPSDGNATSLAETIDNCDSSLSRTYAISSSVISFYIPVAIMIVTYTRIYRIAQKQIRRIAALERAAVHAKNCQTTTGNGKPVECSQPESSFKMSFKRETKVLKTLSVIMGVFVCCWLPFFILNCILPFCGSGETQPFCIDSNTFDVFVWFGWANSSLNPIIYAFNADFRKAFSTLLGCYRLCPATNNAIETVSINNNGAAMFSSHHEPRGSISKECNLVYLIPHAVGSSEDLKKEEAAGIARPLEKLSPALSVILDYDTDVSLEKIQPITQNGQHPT
M1 antagonist: antagonists of rat M1 muscarinic receptor; 64,000 tested, 3.4% active; B-score at 10 µM; AID 628, 2007; CHO-M1 cells, Fluo-4 calcium, ACh EC80 antagonist mode; hits give low values;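 active = calcium fluorescence response, raw or row-and-column corrected B-score, differing from the plate sample mean either way at a set confidence level, mostly lower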
D1 PAM confirm: D1 receptor positive allosteric modulators, retest, confirmation, cell-based, HEK293 D1, CRE-luciferase, duplicate. shares compounds with D1 allo mod. dopamine EC30 potentiation; hits give high values. luminescence at 10 µM. 2,200 tested, 88% active. AID 642, 2007;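 active = luminescence in either of two replicates above the same-plate mean plus 3 SD of the low-dose dopamine control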
D1 ag no DA: D1 receptor agonism without dopamine, confirmation, mechanism study for D1 allosteric modulator project, cell-based, HEK293 D1, CRE-luciferase, secondary assay 1; luminescence at 10 µM; 1,900 tested, 0.8% active; shares compounds with D1 allo mod; AID 646, 2007; luminescence, no dopamine; hits give high values; in the data active = luminescence above about 3900
Isoprot counter: alters isoproterenol CRE-luciferase response in HEK293 cells. shares compounds with D1 allo mod. HEK293 D1 CRE-luciferase, isoproterenol EC30 counter-screen. calls only at 10 µM. 2,200 tested, 63% active;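 active = luminescence in either replicate above plate mean of wells with a partly effective reference agonist dose plus 3 SD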;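 note: isoproterenol raises cAMP through native beta-adrenoceptor Gs so signal bypasses D1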
* hit, by the source's call.

How did CCn1c(=O)cc(C(=O)OC)sc1=Nc1ccc(F)c(F)c1 do in these assays?
M1 agonist: 0.43; DAT uptake mod: 0.59; BAP1 inh: inactive; HEK293 NFkB inh: 19; D1 allo mod: 11*; M1 antagonist: -1.1; D1 PAM confirm: 23240*; D1 ag no DA: 1624; Isoprot counter: active

Results for COc1ccc(CNc2nc(NCc3ccc(OC)cc3)n(S(C)(=O)=O)n2)cc1 ?
M1 agonist: 0.016; DAT uptake mod: 0.13; BAP1 inh: inactive; HEK293 NFkB inh: 19; D1 allo mod: 4.7*; M1 antagonist: 0.013; D1 PAM confirm: 9448*; D1 ag no DA: 1620; Isoprot counter: active

What do the screens show for `O=C(CSc1nc(Nc2ccccc2)nc(N2CCOCC2)n1)N1CCCC1`?
M1 agonist: 0.79; DAT uptake mod: 0.64; BAP1 inh: inactive; HEK293 NFkB inh: 23; D1 allo mod: 5.6*; M1 antagonist: -0.44; D1 PAM confirm: 9432*; D1 ag no DA: 1476; Isoprot counter: active

What do the screens show for `O=C(Nc1ccc2nn(-c3ccc(Cl)cc3)nc2c1)c1ccc([N+](=O)[O-])cc1Cl`?
BAP1 inh: inactive

How did Cc1nc2c(C(=O)O)cnn2c(C)c1Cc1ccccc1F do in these assays?
M1 agonist: 0.081; DAT uptake mod: 0.21; BAP1 inh: inactive; HEK293 NFkB inh: 17; D1 allo mod: -0.59; M1 antagonist: 0.16

How did CC1=C(C(=O)OCCOc2ccccc2)C(c2ccccc2)NC(=O)N1 (stereo not given) do in these assays?
BAP1 inh: inactive

How did COc1ccc(Cn2nnc3c(=O)[nH]c(C4CCCN(C(=O)c5ccccc5)C4)nc32)cc1 (stereo not given) do in these assays?
M1 agonist: 0.32; DAT uptake mod: 2.2; BAP1 inh: inactive; HEK293 NFkB inh: 9; D1 allo mod: 4.3*; M1 antagonist: -0.052; D1 PAM confirm: 10456*; D1 ag no DA: 1612; Isoprot counter: inactive

What do the screens show for `CCCCOc1cc(C)nc(NCc2ccccc2)n1`?
M1 agonist: 0.99; DAT uptake mod: 0.11; BAP1 inh: inactive; HEK293 NFkB inh: 8; D1 allo mod: 10*; M1 antagonist: -0.23; D1 PAM confirm: 5728*; D1 ag no DA: 1592; Isoprot counter: inactive

Results for O=c1c2c(-c3ccco3)csc2nc(SCc2cn3cccnc3n2)n1-c1ccccc1 ?
M1 agonist: 0.025; DAT uptake mod: -0.016; HEK293 NFkB inh: 7; D1 allo mod: 8.4*; M1 antagonist: -0.84; D1 PAM confirm: 15872*; D1 ag no DA: 1792; Isoprot counter: active

What do the screens show for `O=C1c2nccnc2C(=O)N1c1cccc2ccccc12`?
BAP1 inh: inactive

Results for CCOC(=O)N1CCN(C(=O)C2CCC(C(=O)N3CCN(C(=O)OCC)CC3)CC2)CC1 (stereo not given) ?
M1 agonist: 0.0027; BAP1 inh: inactive; HEK293 NFkB inh: 12; D1 allo mod: -0.46; M1 antagonist: 1.7

What do the screens show for `Cc1cc(C)n(-c2nc3ccccc3c3nc(C)nn23)n1`?
M1 agonist: -0.58; DAT uptake mod: 0.15; BAP1 inh: inactive; HEK293 NFkB inh: 12; D1 allo mod: 9.6*; M1 antagonist: 0.84; D1 PAM confirm: 13408*; Isoprot counter: active

What do the screens show for `Cc1cc(C)nc(/N=C(\N)Nc2cccc(F)c2)n1`?
BAP1 inh: inactive
